The list is not random: actives were taken first. Their share in the collection is about 5.4%.
HIV Rev-RRE inh: HIV Rev-RRE protein-RNA interaction inhibition; actives 0.79% (n = 97,000); inhibition, % at 8 µM; P05866; Rev peptide-RRE RNA binding, FRET;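 active = inhibition above the screen-wide mean plus 3 SD, cut at about 35% in these data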;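 also: 0% = median DMSO wells and 100% = median Neomycin B control wells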
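Test system: labelled RRE RNA duplex and labelled Rev peptide. Times: 5 min compound–RNA preincubation, then 15 min with peptide, 25 °C. Doses: single-dose 8 µM. Measured by: FRET, excitation 480 nm, emission 540 nm donor and 671 nm acceptor. Measure: % inhibition of FRET ratio versus controls.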
EphB4 ephrin blk: antagonists of human EphB4-ephrin-B2 interaction; inhibition, % at 7 µM; actives 0.15% (n = 97,000); AID 720; P54760; EphB4 LBD / TNYL-RAW-Alexa532 peptide, fluorescence polarization;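 active = inhibition above the screen-wide mean inhibition plus 3 SD, cut at about 15% in these data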;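 also: 0% = DMSO wells and 100% = excess unlabeled TNYL-RAW peptide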
Cav3 T inh: blocks human Cav3.2 T-type calcium channel; O95180; Cav3.2-expressing cells, Fluo-4 calcium fluorescence FDSS; active compounds read low; B-score at 10 µM; actives 4% (n = 100,000); AID 449739;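 active = single-dose well whose peak fluorescence ratio is a statistical outlier from its plate by either plate-standardised score or position-corrected B-score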
DAT uptake mod: human DAT dopamine uptake with cocaine, either direction. LLC-PK1 hDAT cells, [14C]-dopamine uptake with cocaine IC80; actives deviate in either direction. B-score at 10 µM. actives 1.3% (n = 110,000);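 active = Z score or B-score, a plate-position-corrected score, falls beyond the plate's 99.7% confidence bounds, in either direction; inactive = both scores lie inside the 99.7% bounds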;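 also: scored against the spread of the other compound wells on the same plate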
Target sequence (Q01959 whole entry, looked up): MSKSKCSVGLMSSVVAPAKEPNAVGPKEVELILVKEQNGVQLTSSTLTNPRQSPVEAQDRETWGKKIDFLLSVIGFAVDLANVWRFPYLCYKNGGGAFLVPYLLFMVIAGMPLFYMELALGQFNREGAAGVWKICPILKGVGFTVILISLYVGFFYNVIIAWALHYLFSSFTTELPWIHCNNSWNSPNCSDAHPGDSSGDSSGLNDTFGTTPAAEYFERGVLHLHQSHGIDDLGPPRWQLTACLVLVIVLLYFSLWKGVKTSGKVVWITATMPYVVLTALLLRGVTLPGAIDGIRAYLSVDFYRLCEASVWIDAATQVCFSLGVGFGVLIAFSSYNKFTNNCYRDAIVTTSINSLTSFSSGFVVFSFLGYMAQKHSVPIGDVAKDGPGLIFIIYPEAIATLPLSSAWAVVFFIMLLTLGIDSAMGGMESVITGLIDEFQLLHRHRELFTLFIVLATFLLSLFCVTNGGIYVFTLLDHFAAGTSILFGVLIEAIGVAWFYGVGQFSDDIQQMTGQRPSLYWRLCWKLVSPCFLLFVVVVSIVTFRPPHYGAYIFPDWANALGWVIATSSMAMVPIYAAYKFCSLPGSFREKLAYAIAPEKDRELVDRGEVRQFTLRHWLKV
* hit, by the source's call; · = no result given; [ ] = another dose, or the depositor's remark.

SMILES	HIV Rev-RRE inh	EphB4 ephrin blk	Cav3 T inh	DAT uptake mod
CCOC(=O)Cn1c(S(=O)(=O)Cc2ccc(F)cc2)nc(-c2ccccc2)c1-c1ccccc1	3.4	5.6	-2.42	-0.00784
COc1cccc(CNc2cnc3ccccc3c2)c1O	4.0	-6.0	-4.5*	0.508
O=C(Cn1c(=O)[nH]c2ccsc2c1=O)NC1CCCCC1	4.8	5.2	-0.128	-2.71*
CC(C)(C)n1nnnc1C(c1ccc(C(F)(F)F)cc1)N(Cc1ccc(F)cc1)Cc1ccco1 (stereo unspecified)	2.1	-4.7	-4.27*	-1.42
N#Cc1c(-c2ccccc2)c(-c2ccccc2)n(Cc2ccco2)c1NC(=O)c1cccs1	6.8	1.2	-8.9*	0.044
CCCCN(CC)S(=O)(=O)c1ccc(C(=O)Nc2nnc(CSC)o2)cc1	13.7	8.0	-1.19	-0.45
N#Cc1ccc(CSc2nnc(COc3ccccc3)n2-c2ccccc2)cc1	13.7	9.7	-0.763	0.705
CC1=C(C)CS(=O)N(c2ccc(S(N)(=O)=O)cc2)C1 (stereo unspecified)	5.7	-9.4	-7.18*	-0.877
Nc1c(C(=O)C2CC2)sc2nc(-c3ccccc3)cc(C(F)(F)F)c12	111.6*[fluorescence artefact?]	2.1	-6.19*	-0.291
CCCCCCC1NC(C(=O)O)CS1 (stereo unspecified)	3.8	1.0	-0.0826	0.597
O=C(O)c1ccccc1-c1nc2ccccc2c(=O)[nH]1	·	·	0.0485	0.0992
COc1ccc(-c2noc(CCC(=O)N(C)c3cccc(C)c3)n2)cc1	8.0	-0.7	-5.79*	0.761
O=C(COC(=O)C1c2ccccc2Oc2ccccc21)Nc1ccc2c(c1)OCO2	15.8	8.0	-4.27*	-0.0426
COc1cc(C2C(C#N)=C(N)Oc3cc(N(C)C)ccc32)cc2c1OCO2 (stereo unspecified)	92.3*[fluorescence artefact?]	-0.7	-2.38	-1.36
Cc1ccc(NS(=O)(=O)c2cc(C(=O)NCCSc3ccc(C)cc3)ccc2C)cc1	5.4	0.5	-4.43*	-0.243
CN(CCOc1ccc(-c2ccn(S(=O)(=O)c3cccc4ccccc34)n2)cc1)c1ccccn1	6.4	-2.2	-1.47	-8.28*
CC(NC(=O)c1ccco1)C1COc2ccccc2O1 (stereo unspecified)	4.1	-2.3	-0.0145	-0.714
CCOc1ncccc1C(=O)OCC(=O)NCCc1ccc(OC)cc1	·	·	0.0155	2.59
CCC1=C(OC(=O)N(CC)CC)N2C(=O)OC(=NCc3ccccc3)[C@]2(C)[C@H]2C1=CC[C@H]1C(=O)N(CC(=O)OC)C(=O)[C@H]12	·	·	-0.00783	2.76
NC(=O)CSc1nnc(CCc2nc3ccccc3[nH]2)n1-c1ccccc1	4.7	6.7	·	·
COCCNC(=O)c1ccc2c(=O)n(CCOC)c(=O)[nH]c2c1	9.6	-3.3	-0.0213	-8.96*
C=CCn1c(SCc2c(C)noc2C)nnc1C1COc2ccccc2O1 (stereo unspecified)	6.2	11.9	-4.87*	0.586
COc1cccc(C2C=C(c3ccc(Br)s3)Nc3ncnn32)c1OC (stereo unspecified)	·	·	-0.648	0.597
O=C1CC(O)(c2ccccc2)C(c2ccccc2)=C1c1ccccc1 (stereo unspecified)	14.8	6.8	-4.96*	0.0181
CSc1nc2cc(Oc3cccc(Cl)c3Cl)c(Cl)cc2[nH]1	·	·	-0.307	-0.534
SMILES	HIV Rev-RRE inh	EphB4 ephrin blk	Cav3 T inh	DAT uptake mod
CCN(CC)C(=O)C1CCCN(c2ncnc3c2cnn3-c2cccc(C)c2)C1 (stereo unspecified)	·	·	-1.61	3.28*
Cc1nn(-c2ccc(Cl)cc2Cl)c(=O)c2ccccc12	1.7	-0.9	0.507	-0.095
COc1cccc(-c2nc(NC(C)C)c3ccccc3n2)c1O	0.8	6.9	·	2.32
COc1cccc(CNC(=O)Cn2c(=O)oc3ccccc32)c1OC	9.6	0.2	-0.776	1.45
Cc1cccc(C)c1N1CCN(c2nc(N(C)C)oc(=O)c2C#N)CC1	3.8	-3.6	0.284	0.0355
COc1cccc(N=Cc2c[nH][nH]c2=O)c1	5.4	-1.8	0.0383	-7.69*
O=C1c2ccccc2-c2onc3ccc(Oc4ccccc4)c1c23	64.3*	1.3	0.606	0.0264
CC(=O)c1cc(NC(=O)c2cccc(C(F)(F)F)c2)c(=O)oc1/C=C/N(C)C	127.0*[fluorescence artefact?]	-1.0	-0.554	0.851
COc1ccc(/C=N/NC(=O)c2ccoc2C)cc1COc1ccc(Cl)cc1	2.6	-4.8	-6.46*	2.71
Cc1ccc(-c2nn(-c3ccccc3)c3[nH]c(=O)c(CNCc4ccccc4)cc23)cc1	12.9	3.1	-3.58*	-0.652
O=C(O)CCCN=CC1=C(O)C(C(=O)c2ccccc2)CCC1=O (stereo unspecified)	0.6	-9.3	-1.91	1.82*
Cc1cc(Br)ccc1NC(=O)CNC(=O)CN(C)Cc1nc2ccccc2c(=O)[nH]1	-1.2	4.0	-0.0943	-0.00852
CCc1nc(SCc2ccc(C(=O)OC)o2)c2c(=O)n(C)c(=O)n(C)c2n1	8.1	0.7	-0.115	-0.35
O=C(O)C1CC=CCC1C(=O)Nc1ccc(S(=O)(=O)N2CCCc3ccccc32)cc1 (stereo unspecified)	3.8	0.4	-1.04	1.34*
CCOCCCNS(=O)(=O)c1ccc(-n2cnnn2)c(OC)c1	2.3	-11.3	1.26	-1.2
CCCCNC(=O)CN(c1cccc(Br)c1)S(C)(=O)=O	5.1	2.1	0.741	-1.19
CCOC(=O)COc1ccc(Br)cc1C1NC(=O)NC(C)=C1C(=O)NCc1ccccc1 (stereo unspecified)	1.7	-7.1	-0.0228	0.499
CCOc1cccc(OCCCNCCCOC)c1	6.6	6.1	-0.561	-0.816
CC(C)CCCC(C)NS(=O)(=O)Cc1ccccc1 (stereo unspecified)	1.2	-3.2	-3.55	0.697
COc1cc2c(O)c3c(c(-c4ccc5c(c4)OCO5)c2cc1OC)C(=O)OC3	3.2	0.5	-4.21*	-0.28
C#CCOCCOCCOCCNc1nc(N2CCOCC2)nc(N2CCN(C(=O)[C@H](C)n3cc(CCCN=C(N)N)nn3)CC2)n1	·	·	0.688	-0.387
Fc1ccc(N2CCN(c3ccc4c(C(F)(F)F)cc(C(F)(F)F)nc4n3)CC2)cc1	-0.9	-7.7	-4*	-1.1
O=C(Nc1cccc(NC(=O)c2ccc(-c3ccc(Br)cc3)o2)c1)c1ccccc1	7.6	7.9	-6.13*	-1.19
CCc1ccc(CNCCSc2nnnn2C)cc1	2.4	-1.6	0.687	0.255
COc1ccc(CSCC(=O)N/N=C/c2ccccc2OCc2ccccc2)cc1	14.8	7.8	-5.75*	1.26
SMILES	HIV Rev-RRE inh	EphB4 ephrin blk	Cav3 T inh	DAT uptake mod
COc1ccc(CC(=O)Nc2cccc(-c3nnc(-c4cccc(C)c4)o3)c2)cc1OC	·	·	-5.53	3.08*
C=CCn1c2ccccc2c2nnc(SC(CC)C(=O)Nc3sc4c(c3C#N)CCCC4)nc21 (stereo unspecified)	5.9	4.2	-2.82	-0.286
O=C(N/N=C/c1ccccc1Br)c1ccc(CSc2cccc3cccnc23)cc1	11.6	1.0	-5.22*	1.57
O=C(c1cccn2c(=O)c3cc4ccccc4cc3nc12)N1CCN(c2ccccc2)CC1	44.2*	-5.8	·	·
COc1ccc(Cn2cnc3c([N+](=O)[O-])c(C)c(C)cc32)cc1	7.9	-1.8	-6.18*	-0.176
COc1ccc2c(c1)CCc1c(C(=O)Nc3cc(C)n(Cc4ccc(Cl)cc4)n3)noc1-2	·	·	0.58	-0.0552

Assay outcomes as filed in PubChem BioAssay.
